Source: PubChem BioAssay
ANO1 activ: activates or potentiates the mouse TMEM16A chloride channel. Q8BHY3. HEK293 TMEM16A/YFP-H148Q/I152L, iodide quench fluorescence; active compounds read low. B-score at 10 µM. 340,000 tested, 0.3% active;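 active means fluorescence-ratio B-score plate-corrected deviation score at least 3 library SD below zero, with starting fluorescence score within 5 deviations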;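 further: channel opened by trigger with iodide after compound preincubation; score built on the fluorescence ratio of max minus min over baseline; more negative score means more quench and so TMEM16A activation or potentiation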
Target sequence (Q8BHY3 whole entry, looked up): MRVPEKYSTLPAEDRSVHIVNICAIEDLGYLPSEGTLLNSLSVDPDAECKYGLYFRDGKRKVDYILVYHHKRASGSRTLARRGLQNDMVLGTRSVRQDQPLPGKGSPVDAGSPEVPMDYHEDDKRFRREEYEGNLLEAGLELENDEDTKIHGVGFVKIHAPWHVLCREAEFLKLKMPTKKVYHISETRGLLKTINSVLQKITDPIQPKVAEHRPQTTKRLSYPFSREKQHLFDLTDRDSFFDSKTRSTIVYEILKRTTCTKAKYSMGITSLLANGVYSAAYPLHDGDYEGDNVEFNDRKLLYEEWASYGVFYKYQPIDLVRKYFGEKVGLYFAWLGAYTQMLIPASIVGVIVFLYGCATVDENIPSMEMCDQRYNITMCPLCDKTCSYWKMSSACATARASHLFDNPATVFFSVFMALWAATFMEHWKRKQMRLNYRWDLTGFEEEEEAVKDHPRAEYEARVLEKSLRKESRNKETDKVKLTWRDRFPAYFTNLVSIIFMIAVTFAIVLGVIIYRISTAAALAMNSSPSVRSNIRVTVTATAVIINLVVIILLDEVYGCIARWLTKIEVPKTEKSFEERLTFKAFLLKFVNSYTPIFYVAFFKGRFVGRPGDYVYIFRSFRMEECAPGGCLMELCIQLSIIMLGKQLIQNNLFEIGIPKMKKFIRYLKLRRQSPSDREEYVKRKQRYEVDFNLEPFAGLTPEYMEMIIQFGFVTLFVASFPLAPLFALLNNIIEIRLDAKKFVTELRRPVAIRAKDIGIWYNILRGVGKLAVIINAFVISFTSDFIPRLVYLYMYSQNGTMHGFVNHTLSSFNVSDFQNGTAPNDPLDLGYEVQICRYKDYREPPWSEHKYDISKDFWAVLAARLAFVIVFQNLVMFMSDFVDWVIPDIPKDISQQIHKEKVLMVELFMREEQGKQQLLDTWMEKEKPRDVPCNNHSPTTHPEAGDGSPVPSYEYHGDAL
Beta apoptosis: beta cell apoptosis inhibition | 300,000 tested, 0.8% active | INS-1E cytokine-induced death, ATP luminescence, 48 h; percent of positive-control rescue, neutral wells zero | protection from apoptosis, % (no concentration beside the values) | AID 435005;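 active means Every replicate reaches about 75%, or at least half do and their mean reaches it too, limit read from the data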;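 further: higher means more ATP so stronger rescue from cytokine killing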
CSC inhib: cancer stem cell inhibition; inhibition, % at 7.5 µM; cancer stem cell-like cells viability, luminescence; 300,000 tested, 1.1% active; in the data active means inhibition above about 75%; tested in HMLE shEcad cells
MC4R antag cAMP: blocks human MC4R cAMP signaling. 360,000 tested, 0.48% active. AID 540295. inhibition, % at 6.5 µM. MC4R-expressing cells, MTII-stimulated cAMP, LANCE TR-FRET. P32245;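 active means inhibition above its plate's cutoff, the mean of tested wells on that plate plus 3 SD, cut at about 29% in these data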
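material = U2OS cells stably expressing human melanocortin 4 receptor (MC4R) | also added = Melanotan II challenge | dosing = single nominal compound dose of 6.5 µM | detection = TR-FRET with Eu-cAMP and labeled anti-cAMP, 671 nm | replication = singlicate | timing = compound 30 min, challenge 1 h, detection 1 h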
MC4R ag barr: activates human MC4R beta-arrestin recruitment. P32245. U2OS MC4R beta-arrestin complementation, luminescence; percent of melanotan II response, DMSO zero. activation, % at 8.9 µM. 360,000 tested, 0.98% active. AID 540308;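 active means activation above a per-plate cutoff, the mean activation of sample wells on that plate plus 3 SD, cut at about 8% in these data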
ANO1 block: blocks the mouse calcium-activated chloride channel TMEM16A. Q8BHY3. HEK293 TMEM16A/YFP iodide influx fluorescence, ionomycin. normalized B-score (activity score, 25-100; higher = stronger inhibition) at 10 µM. 310,000 tested, 1.2% active. AID 588511;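 active means ratio plate-corrected score three or more library SD toward inhibition, starting fluorescence score within five deviations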;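 further: score derived from kinetic fluorescence span divided by baseline fluorescence per well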
Numbers stand for hits; n = inactive; x = no result shown. Only some compounds are listed: those with a hit (about 3.8% of all), similar ones and a draw of the others.

SMILES | ANO1 activ | Beta apoptosis | CSC inhib | MC4R antag cAMP | MC4R ag barr | ANO1 block
COc1cccc(/C=N/NC(=O)c2cc(-c3cccn3C)n[nH]2)c1O | n | n | 87 | n | n | n
COc1ccc(Nc2nc(-c3ccccc3O)nc3ccccc23)cc1 | n | n | 81 | n | n | n
CC(=O)Nc1c(Br)cc2c(c1Br)C(=O)c1ccccc1-2 | n | x | x | n | n | x
CC1CCN(Cc2c(C(=O)N/N=C/c3ccc(C(F)(F)F)cc3)nnn2-c2nonc2N)CC1 | n | n | n | n | 24 | n
O=C(COc1ccccc1Cl)NC1CC1 | n | n | n | n | n | n
Fc1cccc(/C=N/Nc2ccc(Cl)nn2)c1 | n | n | n | n | 12 | n
COc1cc(/C=C(/C(=O)c2cccs2)c2nc3ccccc3[nH]2)cc(OC)c1O | n | n | 77 | n | n | n
C[C@H](CO)N1C[C@H](C)[C@@H](CN(C)S(C)(=O)=O)Oc2ccc(NC(=O)CCC(F)(F)F)cc2C1=O | n | n | n | n | n | x
Cc1cccc(Cn2cc(SCC(=O)Nc3nccs3)c3ccccc32)c1 | n | n | n | n | 8.7 | n
OCCN1CCN(C2CCC(c3ccc(F)cc3)c3ccc(F)cc32)CC1 (stereo unspecified) | n | n | 83 | n | 9.0 | n
Cc1ccc(S(=O)(=O)N2[C@@H](c3ccc(Cl)cc3)C(C(=O)O)=CC[C@H]2c2ccc(C(C)C)cc2)cc1 | n | n | n | n | n | 100
CCCc1nnc(SCC(=O)N2CCCCC2C)n1CC1CCCO1 (stereo unspecified) | n | n | n | n | n | 25
CC(C)N1C(=O)/C(=C\c2nc3ccccc3c(=O)n2-c2ccccc2)c2ccccc21 | n | n | 75.3 | n | n | n
COc1ccc(Cl)cc1NS(=O)(=O)c1cccc(C(=O)NCCCN2CCOCC2)c1 | x | x | x | n | n | x
Cc1ccc([C@H]2C[C@H](O)[C@@H](n3cc(-c4ccc(F)cc4)nn3)CN2C(=O)C2CCCCC2)cc1 | x | x | x | n | n | x
Oc1ccc(Cl)cc1-c1cc(-c2ccccc2Cl)[nH]n1 | n | n | n | n | n | n
Cc1ccc(S(=O)(=O)N2CCN(c3ccnc4cc(Cl)ccc34)CC2)cc1C | n | n | n | n | n | n
Cc1ccc(C(=O)N2CCN=C2SCc2ccc([N+](=O)[O-])cc2)cc1 | -5.8 | n | n | n | n | n
CC[C@]12C(=O)N(C)C[C@H]([C@@H]3C(=O)N(C)C(=O)[C@@H]31)N2C(=O)c1ccc(Br)cc1 | n | x | x | n | n | x
CCOC(=O)N1C(=O)[C@](c2ccc(Cl)cc2)(C(C)C)N1C(=O)OCC | n | n | n | n | n | n
O=C(NNc1c([N+](=O)[O-])cc(C(F)(F)F)cc1[N+](=O)[O-])c1ccco1 | n | n | n | n | n | 100
CCCCNc1ncnc2[nH]ncc12 | n | x | x | n | n | x
COCCCn1c(SCC(=O)N2CCOCC2)nc2cc(Cl)ccc2c1=O | n | n | x | n | n | x
COc1ccccc1NS(=O)(=O)c1cc(-c2cc(C)no2)ccc1OC | n | n | n | n | n | 100
Cc1ccc(C(=O)OCC(=O)NCc2ccc3c(c2)OCO3)o1 | n | n | n | n | n | x
SMILES | ANO1 activ | Beta apoptosis | CSC inhib | MC4R antag cAMP | MC4R ag barr | ANO1 block
CCCCCCOC(=O)C[N+](C)(C)CCOC1CC2CCC1(C)C2(C)C (stereo unspecified) | n | 123.1 | n | n | n | n
CC(C)(C)c1ccc(-c2nc(C#N)c(NCCCn3ccnc3)o2)cc1 | n | n | 88.0 | n | n | n
Cc1ccc2c(Cl)c(C(=O)NCCc3ccccc3)sc2c1 | n | n | n | n | n | n
COc1ccc(NC(=O)COC(=O)CNC(=O)c2cccs2)cc1Cl | n | n | n | n | n | x
Cc1cc2ccccn2c1C(=O)c1ccc([N+](=O)[O-])cc1[N+](=O)[O-] | n | n | n | n | n | n
O=C1c2ccccc2S(=O)(=O)c2cc(C(=O)N(c3ccccn3)c3ccccn3)ccc21 | -7.5 | n | n | n | n | n
Cc1cccc(CN2C(=O)[C@H]3Cc4c([nH]c5ccccc45)C(C)(C)N3C2=O)c1 | n | n | n | n | n | n
O=C(NNC(=O)c1cc2ccccc2[nH]1)OCc1ccccc1 | n | n | x | n | n | x
O=c1c2ccccc2oc2cc(-c3ccc4[nH]ccc4c3)ccc12 | n | n | 83 | n | n | n
CCOC(=O)C1CCN(C(=O)c2ccc3c(c2)C(=O)N(c2ccccc2C)C3=O)CC1 | n | x | n | n | n | n
CCOc1ccc(S(=O)(=O)N(C)CC(=O)N2CCN(CC)CC2)cc1 | n | n | n | n | n | n
COCCN1CCN(Cc2nc(Cc3ccc(OC)c(OC)c3)no2)CC1 | n | n | n | n | n | n
